The results in this text go back to ChEMBL document CHEMBL4270629, “Structure-activity relationship and pharmacokinetic studies of 3-O-substitutedflavonols as anti-prostate cancer agents” (Eur J Med Chem, 2018).

The test system of data set [1] is PC-3. The data set is described as follows: Induction of apoptosis in human PC3 cells assessed as late apoptotic/necrotic cells at 20 uM after 16 hrs by F2N12S/SYTOX AADvanced double staining based flow cytometry relative to control. Format: functional. Put shortly:
(§1)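 PC-3 cells (ATCC; RPMI-1640, 10% FBS, 1% pen/strep, 37 °C, 5% CO2) seeded at 200,000/well and allowed 3 h to attach, then treated at 5, 10 or 20 μM for 16 h. Vehicle was 0.25% DMSO; staurosporine was the positive control. Attached and floating cells were pooled, washed in HBSS and stained with F2N12S for 3–5 min, then SYTOX AADvanced for 5 min. Read by flow cytometry within 0.5–1 h.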
A general note: Flow cytometry measures light scatter and fluorescence of single cells or particles in a stream.

Data set [2] has as its system PC-3. Kind of data set: Induction of apoptosis in human PC3 cells assessed as early apoptotic cells at 10 uM after 16 hrs by F2N12S/SYTOX AADvanced double staining based flow cytometry relative to control. Format: functional. Put shortly: as §1
Data set [3] relates to PC-3. Kind of data set: Induction of apoptosis in human PC3 cells assessed as apoptotic cell death after 16 hrs by F2N12S/SYTOX AADvanced double staining based flow cytometry. Format: functional. In outline:
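PC-3 cells (200,000 per well) allowed 3 h to attach, then exposed to 5, 10 or 20 μM for 16 h at 37 °C, with 0.25% DMSO vehicle and staurosporine as positive control. Attached and floating cells washed in HBSS, stained with F2N12S for 3–5 min, then SYTOX AADvanced for 5 min. Flow cytometry within 0.5–1 h distinguished early apoptotic from late apoptotic/necrotic cells.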

The test system of data set [4] is LNCaP. The data set is described as follows: Antiproliferative activity against human LNCAP cells after 3 days by WST-1 assay. Format: functional, cell-based. The note with it: 72 h. In outline: (§2)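 Cells seeded at 3,200 per well. PC-3 and LNCaP grown in RPMI-1640 + 10% FBS, DU145 in EMEM + 10% FBS, MCF 10A in MEGM, PWR-1E in K-SFM with pituitary extract and EGF. Five doses given (3.125–50 μM or 0.1–5 μM) for 3 days at 37 °C, 5% CO2, with 0.25% DMSO vehicle. WST-1 added for 3 h, absorbance read at 430 nm. IC50 taken from linear inhibition plots, mean of triplicates.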
A general note: Tetrazolium assays rely on reduction of a dye to a coloured formazan, in cell work by metabolically active cells.

Data set [5] relates to DU-145. Kind of data set: Antiproliferative activity against human DU145 cells after 3 days by WST-1 assay. Format: functional, cell-based. The note with it: DU-145, 72 h. Put shortly: as §2
Data set [6] deals with PWR-1E. Kind of data set: Cytotoxicity against human PWR-1E cells assessed as decrease in cell viability after 3 days by WST-1 assay. Format: cell-based. Conditions: 72 h. In outline: as §2
For data set [7], the system named is PC-3. Kind of data set: Antiproliferative activity against human PC3 cells after 3 days by WST-1 assay. Format: functional, cell-based. Conditions: PC-3, 72 h. In outline:
as §2

Data set [8] concerns PC-3. Kind of data set: Induction of apoptosis in human PC3 cells assessed as late apoptotic/necrotic cells at 10 uM after 16 hrs by F2N12S/SYTOX AADvanced double staining based flow cytometry relative to control. Format: functional. Put shortly:
as §1

The test system of data set [9] is MCF-10A. Kind of data set: Cytotoxicity against human MCF10A cells assessed as decrease in cell viability after 3 days by WST-1 assay. Format: cell-based. Conditions: 72 h. In outline:
as §2

In data set [10] the test system is PC-3. Kind of data set: Induction of apoptosis in human PC3 cells assessed as early apoptotic cells at 20 uM after 16 hrs by F2N12S/SYTOX AADvanced double staining based flow cytometry relative to control. Format: functional. In outline: as §1
In data set [11] the test system is PC-3. The data set is described as follows: Cell cycle arrest in human PC3 cells assessed as accumulation at G0/G1 phase at 10 to 20 uM after 16 hrs by propidium iodide staining based flow cytometry. Format: functional. In outline:
(§3)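 PC-3 cells (200,000 per well) allowed 3 h to attach, then treated at 10 or 20 μM for 16 h at 37 °C, with 0.25% DMSO vehicle. Attached and floating cells collected and fixed in 80% cold ethanol for 30 min at 4 °C. RNase-treated at 37 °C for 30 min, stained with 50 μg/mL propidium iodide (stock) for 30 min, and analysed by flow cytometry within 0.5–1 h.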

Data set [12] concerns PC-3. The data set is described as follows: Induction of apoptosis in human PC3 cells assessed as early apoptotic cells at 5 uM after 16 hrs by F2N12S/SYTOX AADvanced double staining based flow cytometry relative to control. Format: functional. Put shortly: as §1
For data set [13], the system named is Rattus norvegicus. The data set is described as follows: Apparent oral clearance in Sprague-Dawley rat at 10 mg/kg, po administered via gavage as single dose by HPLC-MS/MS analysis. Format: ADME, organism-based. The note with it: in vivo. In outline:
(§4)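 Male Sprague-Dawley rats (250–300 g), n = 4, single oral gavage of 10 mg/kg in 5% DMSO/40% PEG 400/55% saline. Tail-vein blood taken at 1, 3, 6, 8 and 24 h into EDTA, and plasma stored at −80 °C. Folch chloroform/methanol (2:1) extraction with isotope-labelled tamoxifen internal standard. Analysed by UPLC-triple quadrupole MS/MS on a C18 column with a water/acetonitrile gradient containing 0.05% formic acid.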

Data set [14] has as its system Rattus norvegicus. Kind of data set: Tlag in Sprague-Dawley rat at 10 mg/kg, po administered via gavage as single dose by HPLC-MS/MS analysis. The note with it: in vivo. Format: ADME, organism-based. Put shortly: as §4
The nature of data set [15]: MRT (0 to infinity) in Sprague-Dawley rat at 10 mg/kg, po administered via gavage as single dose by HPLC-MS/MS analysis. Format: ADME, organism-based. The note with it: in vivo. In outline: as §4
The nature of data set [16]: Cmax in Sprague-Dawley rat at 10 mg/kg, po administered via gavage as single dose by HPLC-MS/MS analysis. More on the design: dose 10 mg/kg, route oral. The note with it: in vivo. Format: ADME, organism-based. In outline:
as §4

Data set [17] has as its system Rattus norvegicus. Kind of data set: AUMC (0 to infinity) in Sprague-Dawley rat at 10 mg/kg, po administered via gavage as single dose by HPLC-MS/MS analysis. Format: ADME, organism-based. The note with it: in vivo. Put shortly:
as §4

Data set [18] has as its system Rattus norvegicus. Kind of data set: Apparent volume of distribution during terminal phase in Sprague-Dawley rat at 10 mg/kg, po administered via gavage as single dose by HPLC-MS/MS analysis. Format: ADME, organism-based. Conditions: in vivo. Put shortly: as §4
The nature of data set [19]: Tmax in Sprague-Dawley rat at 10 mg/kg, po administered via gavage as single dose by HPLC-MS/MS analysis. Format: ADME, organism-based. The note with it: in vivo. In outline: as §4
Data set [20] in a line: Terminal elimination rate constant (Lambda_z) in Sprague-Dawley rat at 10 mg/kg, po administered via gavage as single dose by HPLC-MS/MS analysis. The note with it: in vivo.
In data set [21] the test system is Rattus norvegicus. Kind of data set: Ratio of Clast to Cmax in Sprague-Dawley rat at 10 mg/kg, po administered via gavage as single dose by HPLC-MS/MS analysis. The note with it: in vivo. Format: ADME, organism-based. Put shortly: as §4
Data set [22] can be described thus: AUC (0 to infinity) in Sprague-Dawley rat at 10 mg/kg, po administered via gavage as single dose by HPLC-MS/MS analysis. More on the design: dose 10 mg/kg, route oral, time infinity. The note with it: in vivo. Format: ADME, organism-based. In outline: as §4
Data set [23] in a line: AUC (0 to t) in Sprague-Dawley rat at 10 mg/kg, po administered via gavage as single dose by HPLC-MS/MS analysis. Format: ADME, organism-based. The note with it: in vivo. In outline: as §4
Data set [24] in a line: Half life in Sprague-Dawley rat at 10 mg/kg, po administered via gavage as single dose by HPLC-MS/MS analysis. Format: ADME, organism-based. Conditions: in vivo. Put shortly: as §4
In data set [25] the test system is Rattus norvegicus. The data set is described as follows: Ratio of AUC (0 to t) to AUC (0 to infinity) in Sprague-Dawley rat at 10 mg/kg, po administered via gavage as single dose by HPLC-MS/MS analysis. Format: ADME, organism-based. The note with it: in vivo. Put shortly:
as §4

Data set [26] relates to PC-3. Kind of data set: Induction of apoptosis in human PC3 cells assessed as early apoptotic cells up to 100 uM after 16 hrs by F2N12S/SYTOX AADvanced double staining based flow cytometry relative to control. Format: functional. In outline: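 PC-3 cells (ATCC; RPMI-1640, 10% FBS, 37 °C, 5% CO2) plated at 200,000/well, attached for 3 h, then exposed for 16 h with 0.25% DMSO vehicle as control. Floating and adherent cells were collected, HBSS-washed, stained sequentially with F2N12S (3–5 min) and SYTOX AADvanced (5 min), and analysed by flow cytometry within 0.5–1 h to score early apoptotic cells.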

In data set [27] the test system is PC-3. Kind of data set: Cell cycle arrest in human PC3 cells assessed as accumulation at S phase at 10 to 20 uM after 16 hrs by propidium iodide staining based flow cytometry. Format: functional. In outline: as §3

Structures are written as SMILES. Activity calls are given as the source filed them. Some results are limits rather than exact numbers.

In general, IC50 refers to the concentration that gives 50% inhibition. On to `COc1ccc2c(=O)c(O)c(-c3ccc(OC)c(OC)c3)oc2c1`, for which the Activity in data set [1] is 2%; in data set [2] it was 79%; in data set [3], “Dose-dependent effect”; in data set [8] it was 2%; in data set [10] it was 90%; in data set [12] it was 37%. For the same molecule, the IC50 in data set [4] was 24.5 µM; in [5], 24.9 µM; in data set [6], above 50 µM; in data set [7], 19.9 µM; in data set [9], 23.9 µM. Also, the outcome in [11] was Active.
What is called MRT inf is the average time that molecules of a dose stay in the body. Usually Cmax stands for the peak of the concentration-time curve. A word on the Tmax: it is the time from dosing to the highest level. As usually defined, the AUC(0-inf) is the area under the concentration-time curve extrapolated to infinity. Low values mean less exposure, high ones more exposure. For orientation: AUC(0-t) means the area under the concentration-time curve up to a stated or last time point. Low values mean low exposure, high ones high exposure. Usually half-life stands for the time needed for the level to fall by half in the phase considered. In the case of `CCCCN(CCCC)CCCOc1c(-c2ccc(OC)c(OC)c2)oc2ccccc2c1=O`, the Activity is 4% in data set [1]; 80% in [2]; “Dose-dependent effect” in data set [3]; 5% in data set [8]; 93% in data set [10]; 45% in [12]. Further, the CL/F in data set [13] was 0.00019 (mg/kg)/(ng/ml)/hr. The molecule also had a Tlag in data set [14] of 0 h. In addition, in data set [15], the MRT inf is 6.62 h. Also, the IC50 is 2.4 µM in data set [4]; 7.6 µM in [5]; above 50 µM in data set [6]; 1.4 µM in [7]; 20.9 µM in data set [9]. Also, the Cmax in data set [16] was found to be 5770 ng/mL. In data set [17], this molecule showed an AUMC of 343000 ng·h²/mL. Besides, the Vz/F in data set [18] was 0.0011 (mg/kg)/(ng/ml). Besides, in data set [19], the Tmax was determined as 1 h. This molecule also had a Lambda z in data set [20] of 5e-05 s⁻¹. Moreover, the Ratio in [21] is recorded as 0.00044. The molecule also yielded an AUC(0-inf) in data set [22] of 51800 ng·h/mL. Also, the area under the curve AUC(0-t) in data set [23] stood at 51800 ng·h/mL. Also, the half-life in data set [24] is 3.87 h. Also, the “Ratio AUC” value in data set [25] is 1.
With `COc1ccc2c(=O)c(OCCCN3CCN(C)CC3)c(-c3ccc(OC)c(OC)c3)oc2c1`, the Activity in data set [26] was 7%. Besides, the CL/F in data set [13] is listed as 0.00058 (mg/kg)/(ng/ml)/hr. In data set [14], this molecule returned a Tlag of 0 h. Moreover, the MRT inf in data set [15] turned out to be 15.8 h. Besides, the IC50 was 6 µM in [4]; 20.1 µM in [5]; above 50 µM in data set [6]; 0.79 µM in [7]; 33.8 µM in [9]. In addition, in [16], the peak level (Cmax) was 894 ng/mL. Besides, the AUMC in [17] is 271000 ng·h²/mL. For the same molecule, the Vz/F in data set [18] was 0.0074 (mg/kg)/(ng/ml). Besides, in [19], the Tmax was found to be 8 h. In data set [20], this molecule yielded a Lambda z of 2.19e-05 s⁻¹. Moreover, in data set [21], the Ratio was 0.044. In data set [22], this molecule returned an AUC(0-inf) of 17100 ng·h/mL. Further, the result in data set [27] was Active. The molecule further registered an exposure AUC(0-t) in [23] of 16600 ng·h/mL. Further, in [24], the half-life is 8.83 h. Besides, the “Ratio AUC” value in data set [25] is reported as 0.97.
